Measured values from ChEMBL document CHEMBL4715796, “Discovery of Chromane Containing Hepatitis C Virus (HCV) NS5A Inhibitors with Improved Potency against Resistance-Associated Variants” (J Med Chem, 2016).
Changes are numbered by the printed parent chain.

Legend:
[1] = Selectivity ratio of EC90 for inhibition of NS5A in Hepatitis C virus subtype 2b infected in human HuH7 cells assessed as reduction in viral to EC90 for inhibition of NS5A in Hepatitis C virus subtype 1a; assay type: cell-based
[2] = Selectivity ratio of EC90 for inhibition of NS5A Y93H mutant in Hepatitis C virus subtype 1b to EC90 for Selectivity ratio of EC90 for inhibition of NS5A in Hepatitis C virus subtype 1a
Outline: (§1)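 Fold shift is calculated against the GT1a EC90. The variant EC90 comes from a transient replicon assay: the NS5A variant is introduced into a GT1a-H77 or GT1b-Con1 replicon and electroporated into Huh7-derived cells. The read-out is reduced luciferase signal. EC90s are means of at least two experiments.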

[3] = tested on: Hepatitis C virus subtype 1a; experiment: Selectivity ratio of EC90 for inhibition of NS5A Y93N mutant in Hepatitis C virus subtype 1a to EC90 for Selectivity ratio of EC90 for inhibition of NS5A in Hepatitis C virus subtype 1a; outline: as §1
Huh-7 [4] = experiment: Inhibition of NS5A in Hepatitis C virus subtype 3a infected in human HuH7 cells assessed as reduction in viral replication by luciferase reporter gene assay; assay type: cell-based
Outline: (§2)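 Transient replicon assay with GT1a-H77, GT1b-Con1 or chimeric replicons, electroporated into a Huh7-derived cell line. Percent inhibition of replication, read as a drop in luciferase signal, was calculated at each concentration to give EC90. Values are means of at least two experiments.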

[5] = tested on: T1, Nonstructural protein 5A (Hepatitis C virus), Q5L478 [Y93N]; experiment: Inhibition of NS5A Y93N mutant in Hepatitis C virus subtype 1a
T1 sequence (whole entry): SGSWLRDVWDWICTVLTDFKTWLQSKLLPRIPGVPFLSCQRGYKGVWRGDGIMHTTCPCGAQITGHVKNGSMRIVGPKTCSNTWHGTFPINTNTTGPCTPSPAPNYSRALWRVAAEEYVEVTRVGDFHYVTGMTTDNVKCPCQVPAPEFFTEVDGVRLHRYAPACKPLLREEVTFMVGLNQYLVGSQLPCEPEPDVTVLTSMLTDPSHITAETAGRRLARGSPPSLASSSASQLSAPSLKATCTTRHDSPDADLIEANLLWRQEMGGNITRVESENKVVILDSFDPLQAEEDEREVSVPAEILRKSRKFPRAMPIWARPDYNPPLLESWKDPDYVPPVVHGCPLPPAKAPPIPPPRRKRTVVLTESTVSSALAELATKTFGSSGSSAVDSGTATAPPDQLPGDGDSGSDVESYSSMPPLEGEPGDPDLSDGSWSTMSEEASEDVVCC
Outline: (§3)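 NS5A resistance variants engineered into GT1a-H77 or GT1b-Con1 replicons. Each variant replicon is transfected transiently by electroporation into a Huh7-derived cell line. Percent inhibition is taken from the drop in luciferase signal at each compound concentration, and EC90 is calculated from these. Values are means of at least two experiments.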

Huh-7 [6] = experiment: Inhibition of NS5A in Hepatitis C virus subtype 4a infected in human HuH7 cells assessed as reduction in viral replication by luciferase reporter gene assay; assay type: cell-based; outline: as §2
[7] = tested on: Hepatitis C virus subtype 1a; experiment: Selectivity ratio of EC90 for inhibition of NS5A Q30D mutant in Hepatitis C virus subtype 1a to EC90 for Selectivity ratio of EC90 for inhibition of NS5A in Hepatitis C virus subtype 1a; outline: as §1
[8] = tested on: Hepatitis C virus subtype 1b; experiment: Inhibition of NS3 D168Y mutant in Hepatitis C virus subtype 1b
[9] = Selectivity ratio of EC90 for inhibition of NS3 D168Y mutant in Hepatitis C virus subtype 1b to EC90 for Selectivity ratio of EC90 for inhibition of NS5A in Hepatitis C virus subtype 1a
[10] = tested on: Nonstructural protein 5A (Hepatitis C virus), Q5L478 [UNDEFINED MUTATION]; experiment: Inhibition of NS5A Q30R mutant in Hepatitis C virus subtype 1a; outline: as §3
[11] = tested on: Hepatitis C virus subtype 1a; experiment: Selectivity ratio of EC90 for inhibition of NS5A R155K mutant in Hepatitis C virus subtype 1a to EC90 for Selectivity ratio of EC90 for inhibition of NS5A in Hepatitis C virus subtype 1a
Huh-7 [12] = experiment: Inhibition of NS5A in Hepatitis C virus subtype 1a infected in human HuH7 cells assessed as reduction in viral replication by luciferase reporter gene assay; assay type: cell-based; outline: as §2
[13] = tested on: Nonstructural protein 5A (Hepatitis C virus), Q5L478 [UNDEFINED MUTATION]; experiment: Inhibition of NS5A L31V mutant in Hepatitis C virus subtype 1a infected in human HuH7 cells assessed as reduction in viral replication by luciferase reporter gene assay; assay type: cell-based; conditions: Huh-7; outline: as §3
[14] = Selectivity ratio of EC90 for inhibition of NS5A L31V mutant in Hepatitis C virus subtype 1b to EC90 for Selectivity ratio of EC90 for inhibition of NS5A in Hepatitis C virus subtype 1a; outline: as §1
[15] = tested on: Nonstructural protein 5A (Hepatitis C virus), Q5L478 [UNDEFINED MUTATION]; experiment: Inhibition of NS5A L31V mutant in Hepatitis C virus subtype 1b; outline: as §3
[16] = Selectivity ratio of EC90 for inhibition of NS5A Y93H mutant in Hepatitis C virus subtype 1a infected in human HuH7 cells assessed as reduction in viral to EC90 for inhibition of NS5A in Hepatitis C virus subtype 1a; assay type: cell-based; outline: as §1
[17] = tested on: Hepatitis C virus subtype 1a; experiment: Selectivity ratio of EC90 for inhibition of NS5A R155K V36 mutant in Hepatitis C virus subtype 1a to EC90 for Selectivity ratio of EC90 for inhibition of NS5A in Hepatitis C virus subtype 1a
[18] = Selectivity ratio of EC90 for inhibition of NS5A in Hepatitis C virus subtype 1b infected in human HuH7 cells assessed as reduction in viral to EC90 for inhibition of NS5A in Hepatitis C virus subtype 1a; assay type: cell-based
Outline: (§4)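 Fold shift calculated against the GT1a EC90, using EC90 values from the luciferase replicon assay in Huh7-derived cells.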

[19] = Selectivity ratio of EC90 for inhibition of NS5A L31V mutant in Hepatitis C virus subtype 1a infected in human HuH7 cells assessed as reduction in viral to EC90 for inhibition of NS5A in Hepatitis C virus subtype 1a; assay type: cell-based; outline: as §1
[20] = tested on: Hepatitis C virus subtype 1a; experiment: Selectivity ratio of EC90 for inhibition of NS5A Q30R mutant in Hepatitis C virus subtype 1a to EC90 for Selectivity ratio of EC90 for inhibition of NS5A in Hepatitis C virus subtype 1a; outline: as §1
Huh-7 [21] = experiment: Inhibition of NS5A in Hepatitis C virus subtype 2b infected in human HuH7 cells assessed as reduction in viral replication by luciferase reporter gene assay; assay type: cell-based; outline: as §2
[22] = tested on: Hepatitis C virus subtype 1a; experiment: Inhibition of NS3 R155K/V36M mutant in Hepatitis C virus subtype 1a
[23] = Selectivity ratio of EC90 for inhibition of NS5A in Hepatitis C virus subtype 3a infected in human HuH7 cells assessed as reduction in viral to EC90 for inhibition of NS5A in Hepatitis C virus subtype 1a; assay type: cell-based
[24] = Selectivity ratio of EC90 for inhibition of NS5A in Hepatitis C virus subtype 4a infected in human HuH7 cells assessed as reduction in viral to EC90 for inhibition of NS5A in Hepatitis C virus subtype 1a; assay type: cell-based; outline: as §4
[25] = tested on: Hepatitis C virus subtype 1a; experiment: Inhibition of NS5A Q30D mutant in Hepatitis C virus subtype 1a; outline: as §3
[26] = tested on: Hepatitis C virus subtype 1a; experiment: Inhibition of NS3 R155K mutant in Hepatitis C virus subtype 1a
[27] = tested on: T2, Nonstructural protein 5A (Hepatitis C virus), Q5L478 [Y93H]; experiment: Inhibition of NS5A Y93H mutant in Hepatitis C virus subtype 1b; outline: as §3
T2 sequence (whole entry): T1 sequence (whole entry) with N93H

Huh-7 [28] = experiment: Inhibition of NS5A in Hepatitis C virus subtype 1b infected in human HuH7 cells assessed as reduction in viral replication by luciferase reporter gene assay; assay type: cell-based; outline: as §2
[29] = Half-life in male Wistar Han rats at 2 mg/kg, iv administered post overnight fasting measured upto 24 hrs by LC-MS/MS analysis; assay type: ADME, organism-based; conditions: rat, in vivo
Outline: (§5)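 Overnight-fasted male Wistar Han rats or Beagle dogs, two animals per group, 24 h study. IV in 60% PEG200 (rat 2 mg/kg, dog 1 mg/kg). PO in 10% Tween (rat 10 mg/kg, dog 5 mg/kg). Blood sampled up to 24 h, plasma separated by centrifugation, and drug measured by LC/MS. MRT reported for the IV route.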

[30] = Oral bioavailability in male Wistar Han rat at 10 mg/kg post overnight fasting measured upto 24 hrs by LC-MS/MS analysis; assay type: ADME, organism-based; conditions: in vivo; outline: as §5
[31] = Cmax in male Wistar Han rats at 10 mg/kg, po administered post overnight fasting measured upto 24 hrs by LC-MS/MS analysis; assay type: ADME, organism-based; design: route oral, dose 10 mg/kg, time <=24; conditions: rat, in vivo; outline: as §5
[32] = Clearance in male Wistar Han rats at 2 mg/kg, iv administered post overnight fasting measured upto 24 hrs by LC-MS/MS analysis; assay type: ADME, organism-based; conditions: rat, in vivo; outline: as §5
[33] = AUC in male Wistar Han rats at 10 mg/kg, po administered post overnight fasting measured upto 24 hrs by LC-MS/MS analysis; assay type: ADME, organism-based; design: route oral, dose 10 mg/kg, time <=24; conditions: rat, in vivo; outline: as §5
[34] = tested on: T2, Nonstructural protein 5A (Hepatitis C virus), Q5L478 [Y93H]; experiment: Inhibition of NS5A Y93H mutant in Hepatitis C virus subtype 1a infected in human HuH7 cells assessed as reduction in viral replication by luciferase reporter gene assay; assay type: cell-based; conditions: Huh-7; outline: as §3
[35] = Drug concentration in male Wistar Han rat at 10 mg/kg, po measured after 24 hrs by LC/MS analysis; assay type: ADME, organism-based; conditions: in vivo, read-out: Drug uptake; outline: as §5
[36] = Cytotoxicity against human HuH7 cells assessed as reduction in cell viability measured after 72 hrs by Hoechst/Alexa fluor 488 staining based Edu plus cell counting analysis; design: species or system Huh-7
Outline: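 Huh7 cells were seeded at 1,200 per well and treated with a 20-point twofold compound dilution series for 72 h, with EdU added for the last 18-20 h. Cells were then fixed and permeabilized, nuclei stained with Hoechst, and EdU labelled with Alexa Fluor 488 by click reaction. Plates were scanned with 405 nm (420-500 nm) and 488 nm (500-530 nm) detection, giving CC50.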

Structure (SMILES): COC(=O)N[C@H](C(=O)N1CCC[C@H]1c1ncc(-c2cc(F)c3c(c2)OC(c2ccc4c(c2)OCCC4)n2c-3cc3cc(-c4cnc([C@@H]5CCCN5C(=O)[C@@H](NC(=O)OC)C(C)C)[nH]4)ccc32)[nH]1)C(C)C (stereo partly drawn) [listing 1 of 2 here]
- Selectivity ratio [1]: 100
- Selectivity ratio [2]: 23
- Selectivity ratio [3]: 67
- EC90 (Huh-7 [4]): 0.01 nM
- EC90 [5]: 0.2 nM
- EC90 (Huh-7 [6]): 0.002 nM
- Selectivity ratio [7]: 300
- EC90 [8]: 0.002 nM
- Selectivity ratio [9]: 1
- EC90 [10]: 0.02 nM
- Selectivity ratio [11]: 1
- EC90 (Huh-7 [12]): 0.003 nM
- EC90 [13]: 0.02 nM
- Selectivity ratio [14]: 2
- EC90 [15]: 0.005 nM
- Selectivity ratio [16]: 167
- Selectivity ratio [17]: 1
- Selectivity ratio [18]: 1
- Selectivity ratio [19]: 7
- Selectivity ratio [20]: 7
- EC90 (Huh-7 [21]): 0.3 nM
- EC90 [22]: 0.001 nM
- Selectivity ratio [23]: 3
- Selectivity ratio [24]: 1
- EC90 [25]: 0.9 nM
- EC90 [26]: 0.0001 nM
- EC90 [27]: 0.07 nM
- EC90 (Huh-7 [28]): 0.003 nM

Structure (SMILES): COC(=O)N[C@H](C(=O)N1CCC[C@H]1c1ncc(-c2cc(F)c3c(c2)OC(c2ccc4c(c2)OCCC42CC2)n2c-3cc3cc(-c4cnc([C@@H]5CCCN5C(=O)[C@@H](NC(=O)OC)C(C)C)[nH]4)ccc32)[nH]1)C(C)C.O=C(O)C(F)(F)F.O=C(O)C(F)(F)F (stereo partly drawn)
- Selectivity ratio [1]: 40
- Selectivity ratio [2]: 7
- Selectivity ratio [3]: 300
- EC90 (Huh-7 [4]): 0.01 nM
- EC90 [5]: 0.9 nM
- EC90 (Huh-7 [6]): 0.006 nM
- Selectivity ratio [7]: 400
- half-life [29]: 8.5 h
- bioavailability [30]: 2%
- EC90 [10]: 0.03 nM
- EC90 (Huh-7 [12]): 0.003 nM
- EC90 [13]: 0.006 nM
- Selectivity ratio [14]: 2
- Cmax [31]: 29 nM
- clearance [32]: 15 mL/min/kg
- AUC at 24 h [33]: 0.24 µM·h
- EC90 [15]: 0.005 nM
- Selectivity ratio [16]: 20
- Selectivity ratio [18]: 1
- Selectivity ratio [19]: 1
- Selectivity ratio [20]: 10
- EC90 (Huh-7 [21]): 0.2 nM
- EC90 [34]: 0.1 nM
- Selectivity ratio [23]: 2
- Selectivity ratio [24]: 1
- concentration at 24 h [35]: 1 nM
- EC90 [25]: 1.2 nM
- EC90 [27]: 0.02 nM
- EC90 (Huh-7 [28]): 0.004 nM

Structure (SMILES): COC(=O)N[C@H](C(=O)N1CCC[C@H]1c1ncc(-c2cc(F)c3c(c2)OC(c2ccc4c(c2)OCCC4)n2c-3cc3cc(-c4cnc([C@@H]5CCCN5C(=O)[C@@H](NC(=O)OC)C(C)C)[nH]4)ccc32)[nH]1)C(C)C (stereo partly drawn) [listing 2 of 2 here]
- CC50 at 72 h [36]: > 50000 nM
